This is one part of a sample in which hits are shown more often than they occur.
HUVEC inhibit = inhibitors of HUVEC proliferation, primary screen, cell-based, 384-well; CellTiter-Glo luminescence, 72 h; stronger effect = lower value; viability, % at 10 µM (by protocol); 1.1% of 86,000 active;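 active means viability at or below 30%; inactive means viability above 30%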;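 further: 100% = median luminescence of DMSO-only cell control wells on each plate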
Fibroblast inh = antiproliferative effect on LL 47 fibroblasts – human, LL 47 cells, CellTiter-Glo luminescence, primary screen | LL 47 human lung fibroblast viability, ATP luminescence; stronger effect = lower value | viability, % at 10 µM | 1.1% of 85,000 active;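 active means viability at or below 50% in the single dose screen; inactive means viability above 50%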;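 further: compound exposure lasted 72 h before the ATP readout; 100% = median luminescence of untreated cell-only wells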
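material = human LL 47 lung fibroblast cells | dosing = compounds added from tenfold dosing solution, 0.1% DMSO final | timing = overnight cell rest, 72 h compound treatment at 37 °C | measured by = CellTiter-Glo luminescence measuring cellular ATP | evaluation = % viability versus median cells-only luminescence | control set = cell-only wells, no compound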
HCT116 PTEN-null = growth suppression of PTEN-null HCT116, primary screen, cell-based, CellTiter-Glo; viability, % at 10 µM; 1.2% of 140,000 active; HCT116 PTEN-null viability, 60 h; stronger effect = lower value;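 active means viability at or below a set limit, 4 SD under the median of all tested compounds, cut at about 3.7% in these data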;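 further: PTEN knockout HCT116 line with beta catenin targeted HCT116 as companion control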
H69AR growth 86K = proliferation blockers of H69AR lung cancer cells, primary screen, cell-based, human, 86K library. H69AR lung tumor viability, ATP luminescence, 72 h; stronger effect = lower value. viability, % at 10 µM. 6% of 85,000 active. AID 598, 2007;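 active means viability at or below 40%; inactive means viability above 40%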;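 further: multidrug resistant small cell line overexpressing MRP-1 efflux transporter; 100% = mean luminescence of untreated control wells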
bCat KO growth = primary screen for growth suppressors in beta-catenin knockout HCT116 cells (colon tumor, human). HCT116 beta-catenin knockout viability, CellTiter-Glo, 60 h; stronger effect = lower value. AID 818, 2007. 1.5% of 140,000 active. viability, % at 10 µM;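 active means viability at or under a set limit, the compound median less 4 SD, cut at about 6% in these data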;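 further: 0% = Hyamine 1622 control at 20 µM and 100% = untreated cell control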
* marks the source's active call; other numbers are inactive results; · = no result given.

SMILES | HUVEC inhibit | Fibroblast inh | HCT116 PTEN-null | H69AR growth 86K | bCat KO growth
Cc1cc(C)n(S(=O)(=O)c2cccc(Cl)c2Cl)n1 | 106 | 97 | · | 96 | ·
CCc1ccc(-c2nc(CN3CCCC(C(=O)O)C3)c(C)o2)cc1 (configuration not stated) | 108 | 98 | 91 | 107 | 109
CCOc1ccc(/C=N/OC(C)C(=O)NCc2ccc3c(c2)OCO3)cc1 (configuration not stated) | · | · | 96 | · | 94
O=C(Nc1cccc(-c2nc3ccccc3[nH]2)c1)c1ccco1 | 77 | 96 | 84 | 34* | 96
COC(=O)/C(=C\Nc1ccc(Cl)cc1Cl)NC(=O)c1ccc(Cl)cc1Cl | 27* | 89 | 63 | 21* | 65
CCOC(=O)c1[nH]c(C)c(C(=O)OCCOc2cccc(C)c2)c1C | · | · | 86 | · | 81
COc1cccc(C(=O)Nc2cccc(NC(C)=O)c2)c1 | 94 | · | 75 | 33* | 78
O=C(CCl)Nc1ccc(Oc2cnc3ccccc3n2)cc1 | · | · | 8 | · | 11
CCN(CC)CCCNc1nc2cc(OC)c(OC)cc2c2nc(-c3cccnc3)nn12 | 76 | 71 | 1.6* | 65 | 1.7*
O=C(Nc1cccc(NC(=O)c2ccc(-c3cccc(Br)c3)o2)c1)c1ccco1 | 61 | 104 | 39 | 25* | 50
COc1cccc(OC)c1C(=O)Oc1ccc2c(c1)O/C(=C\c1ccncc1)C2=O | · | · | 56 | · | 59
COc1ccc(-c2nc(N)ncc2-c2csc(C)n2)c(O)c1 | 106 | 95 | 85 | 94 | 88
Clc1cccc(Cl)c1COn1nnc2ccccc21 | 41 | 63 | 19 | 35* | 14
COC(=O)c1ccc(-c2ccco2)n1Cc1ccccc1Cl | 100 | 94 | 87 | 75 | 91
CC(C)n1cc(/C=N/NC(=O)COc2cccc3cccnc23)c2ccccc21 | · | · | 87 | · | 89
COc1ccc(NC(=O)CSc2nc3ccccc3c(=O)n2CCCN2CCCCC2)c(OC)c1 | 78 | 83 | 3.1* | 66 | 2.6*
CCC(C)Nc1c2c(nc3c(-c4ccccc4)c(C)nn13)CCC2 (configuration not stated) | 94 | 97 | 80 | 30* | 83
O=C(CCSc1nc2ccccc2s1)N/N=C/c1c(O)ccc2ccccc12 | · | · | 3.2* | · | 4.6*
COc1ccc(CCC(=O)Nc2ccc(-c3noc(-c4ccc(OC)c(OC)c4)n3)cc2)cc1 | 94 | 98 | 109 | 78 | 100
O=C(CSc1nc2[nH]ncc2c(=O)n1-c1ccccc1)c1ccc2c(c1)OCCO2 | 56 | 89 | 71 | 17* | 72
Cc1ccc(S(=O)(=O)N2CC(O)CC2C(=O)OCC(=O)c2ccccc2Cl)cc1C (configuration not stated) | · | · | 98 | · | 95
CCOc1ccc(Cl)cc1S(=O)(=O)n1cnc2ccccc21 | 59 | 62 | 43 | 20* | 46
CCn1c(=NC(=O)CSC(C)=O)sc2cc(F)ccc21 | 53 | 97 | 95 | 28* | 96
CCCOC(=O)c1ccc(Oc2c(-c3ccc(OCC)cc3O)n[nH]c2C)cc1 | 4.5* | 54 | 97 | 2.2* | 103
CNc1nc(-c2ccccn2)nnc1-c1ccccc1 | 11* | 13* | 21 | 68 | 19
SMILES | HUVEC inhibit | Fibroblast inh | HCT116 PTEN-null | H69AR growth 86K | bCat KO growth
Cc1nc2c(c(=O)n1CC1CCCO1)c1nc3ccccc3nc1n2Cc1ccc2c(c1)OCO2 (configuration not stated) | 53 | 81 | · | 40* | ·
COc1cccc(C(=O)Nc2ccc(-c3nc4ccccc4o3)c(O)c2)c1 | 74 | 79 | 30 | 9.5* | 55
CC(C)N(O)C(=O)NC(C)(C)C | 84 | 93 | 91 | 101 | 92
Cc1ccc(C)c(N2CCN(C(=O)c3ccc(Cn4c(=O)[nH]c5ccccc5c4=O)cc3)CC2)c1 | 37 | 93 | 10 | 7.5* | 8
CNC(=O)N(C1=NCC(C)(C)S1)c1ccc(F)c(Cl)c1 | 52 | 81 | 36 | 15* | 40
CCn1c(COc2ccccc2)nnc1SCC(=O)Nc1cc(C)ccc1OC | 110 | 100 | 82 | 91 | 85
COc1cccc(Oc2nnnn2-c2ccccc2)c1 | 89 | 99 | 106 | · | 97
Cc1ccc(C(=O)Nc2ccc(Cl)cn2)cc1 | 63 | 79 | 40 | 24* | 44
Clc1cccc(-c2nnc3sc(-c4ccc5c(c4)OCO5)nn23)c1 | 106 | 100 | · | · | ·
Cc1noc2ncnc(Oc3ccc(F)cc3)c12 | · | · | 94 | · | 88
Cc1ccc(C)c2c3c([nH]c12)-c1nonc1CC3 | 98 | 103 | 92 | 86 | 94
COC(C(=O)Nc1ccc(S(=O)(=O)Nc2cccc3ccccc23)cc1)c1ccccc1 (configuration not stated) | · | · | 96 | · | 94
CCOc1ccccc1-n1c(SCC(=O)Nc2ccc(CC)cc2)nc2n[nH]c(C)c2c1=N | · | · | 3.7* | · | 5.0*
COc1ccc(CN2CNc3c(c(=O)n(C)c(=O)n3C)C2)cc1 | · | · | 108 | · | 97
c1ccc(-c2nnc3sc(-c4csc5c4CCCC5)nn23)cc1 | 76 | 100 | 60 | 31* | 62
O=C(N/N=C/c1c[nH]c2ccccc12)c1[nH]c2ccc(Br)cc2c1-c1ccccc1 | · | · | 1.2* | · | 1.3*
O=C(O)c1ccc2c(=O)n3c(nc2c1)/C(=C/c1ccccc1C(F)(F)F)CCCC3 | · | · | 100 | · | 96
Cc1ccc2nc(NC(=O)c3ccc(Cl)s3)sc2c1 | 70 | 51 | 80 | 20* | 86
O=C(C1=NNCC1c1ccc(Cl)cc1)C1CO1 (configuration not stated) | · | · | 2.1* | · | 2.2*
CCC(CC)C(=O)Nc1cccc(C(=O)c2ccccc2)c1 | 93 | 94 | 96 | 97 | 90
COc1ccc(-n2c(N)c(C(=O)NCC3CCCO3)c3nc4ccccc4nc32)c(OC)c1 (configuration not stated) | 67 | 87 | 46 | 40* | 48
CN(C)CCCN1C(=O)C(O)=C(C(=O)c2cccs2)C1c1ccccn1 (configuration not stated) | 95 | 95 | · | 96 | ·
O=C(CSc1nnc2c3ccccc3c3ccccc3c2n1)Nc1ccccc1F | · | · | 1.9* | · | 2.2*
CCc1cc(-c2n[nH]c(C)c2-c2nc3ccccc3n2C)c(O)c(CN2CCN(C)CC2)c1O | 79 | · | 76 | 16* | 82
CCOC(=O)c1nnc(-c2ccccc2)nc1Oc1ccc(Cl)cc1 | · | · | 31 | · | 25
O=C(c1c(F)c(F)c(F)c(F)c1F)N1CCN(c2cccc(C(F)(F)F)c2)CC1 | 36 | 67 | 18 | 29* | 13
Clc1ccc(COc2ccccn2)c(Cl)c1 | 102 | 96 | 88 | 101 | 93
Cc1cc(C)n2c(Br)c(CSc3nc4ccccc4s3)nc2n1 | · | · | 86 | · | 77
